Measurements of several laboratories.
Protocols differ between the studies behind these lines.
Target: Phosphatidylinositol 4-phosphate 3-kinase C2 domain-containing subunit alpha (PIK3C2A, Homo sapiens, UniProt O00443)
Action: inhibitor

`O=C(CSc1nc2nccnc2c(=O)n1CCc1ccccc1)Nc1ccccc1` has an inhibition of 93% (enzyme activity; 10 µM).
The activity vs control of `Cc1ccc(C(=O)NCc2ccsc2)cc1C#Cc1cn(C(C)C)c2ncnc(N)c12` is reported as 98% (enzyme activity; 1 µM).
`COc1cc(Cl)c(C(=O)N[C@@H](CN[C@H]2CC[C@@H](N)CC2)Cc2ccc(C#N)cc2)cc1-c1ccc(CN[C@H](C)c2ccc(C)cc2)o1` has a remaining activity of 93% (enzyme activity; 1 µM).
With `CN1CC(Oc2cnc(C#N)cc2-c2ccn3nc(NC(=O)C4CC4)cc3c2)C1` the inhibition was -4% (enzyme activity; 1 µM).
For `C=CC(=O)Nc1cc(Nc2nccc(Nc3cc(Cl)c(F)cc3C(C)(C)O)n2)c(OC)cc1N1CC[C@@H](N(C)C)C1`, the inhibition was -2% (enzyme activity; 1 µM).
With `CC(C)CCn1c(SCC(=O)Nc2ccccc2C(F)(F)F)nc2nccnc2c1=O` the inhibition was 84% (enzyme activity; 10 µM).
For `Cc1ccc(NC(=O)c2ccc(C)c(C(F)(F)F)c2)cc1C#Cc1nn(C2CCC(O)CC2)c2ncnc(N)c12` (stereo not drawn), the remaining signal was 92% (cell-free assay; 10 µM).
With `Cc1cnc(NC2CCOCC2)nc1-n1cnc(C(=O)NC(CN)c2cc(F)cc(Cl)c2)c1` (stereo not drawn) the remaining activity was 100% (enzyme activity, radiometric; 1 µM).
`Cc1cc(NC(=O)c2cccc3cc(-c4cccc5[nH]nc(N)c45)ccc23)ccc1F` gave an activity vs control of 108% (enzyme activity; 0.1 µM).
